Laboratory results: ChEMBL document CHEMBL1126198, “A new class of high affinity ligands for the neurokinin A NK2 receptor: psi (CH2NR) reduced peptide bond analogues of neurokinin A4-10” (J Med Chem, 1992)
Starred links: 1 amine or outer side, 2 acyl side, 3 side chain; linkers in the order of their positions; H or OH if unused. Non-standard residues stand in square brackets, D forms with d. Residues, ends and D or L forms follow the SMILES beside them. *: point of attachment. X3 = N[C@@H](CC(=O)O)C(=O)N[C@@H](CO)CN([C@@H](Cc1ccccc1)C(=O)[*:2])[*:1]; Leuψ(CH2NH)PheNH2 = CC(C)C[C@@H](CN[C@@H](Cc1ccccc1)C(N)=O)N*; X9 = CC(C)CC(=O)N(C[C@H](CC(C)C)N*)[C@@H](CC(C)C)C(N)=O; X7 = CCCN(C[C@H](CC(C)C)N*)[C@@H](Cc1ccccc1)C(N)=O; X4 = CC(C)C[C@H](NC(=O)[C@H](CC(C)C)NCCN*)C(N)=O; X2 = CCN(C[C@H](CC(C)C)N*)[C@@H](CC(C)C)C(N)=O; X8 = CC(C)C[C@@H](CN(C)[C@@H](CC(C)C)C(N)=O)N*; X6 = CC(C)C[C@H](NC[C@H](Cc1ccccc1)N*)C(N)=O; X1 = CC(C)C[C@@H](CN[C@@H](CC(C)C)C(N)=O)N*; X5 = O=C(O)CCCN([C@@H](CO)C(=O)[*:2])[*:1]; βAla = NCCC(=O)O

These compounds were tested on Cricetinae gen. sp. (assay: Compound was evaluated for the competitive antagonism of NKA-stimulated PI (phosphatidylinositol) turnover in hamster urinary bladder tissue using [3H]inositol as radioligand). Settings: read-out: pA2 (converted).
Assay type: functional
How it was run: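 Chopped hamster bladder labeled 1 h at 37 °C with [3H]myo-inositol. Assay run at room temperature in Krebs-HEPES (20 mM). Total inositol phosphates isolated on ion-exchange columns eluted sequentially, starting with water. PI turnover ratio = inositol phosphates cpm / organic extraction phase cpm. Basal level taken without NKA; maximum stimulation with 1 μM NKA. Mean ± SEM of separate experiments.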
`CC(C)C[C@@H](CN[C@@H](CC(C)C)C(N)=O)NC(=O)CNC(=O)[C@@H](NC(=O)[C@H](Cc1ccccc1)NC(=O)[C@H](CO)NC(=O)[C@@H](N)CC(=O)O)C(C)C` (H-DSFVG-X1) showed a Kb of 200 nM.

The compounds below were run against T1, Substance-K receptor (Mesocricetus auratus, UniProt P51144) (assay: Competitive inhibition of [125I]NKA binding to hamster urinary bladder Tachykinin receptor 2). Settings: not given.
T1 sequence (P51144 whole entry): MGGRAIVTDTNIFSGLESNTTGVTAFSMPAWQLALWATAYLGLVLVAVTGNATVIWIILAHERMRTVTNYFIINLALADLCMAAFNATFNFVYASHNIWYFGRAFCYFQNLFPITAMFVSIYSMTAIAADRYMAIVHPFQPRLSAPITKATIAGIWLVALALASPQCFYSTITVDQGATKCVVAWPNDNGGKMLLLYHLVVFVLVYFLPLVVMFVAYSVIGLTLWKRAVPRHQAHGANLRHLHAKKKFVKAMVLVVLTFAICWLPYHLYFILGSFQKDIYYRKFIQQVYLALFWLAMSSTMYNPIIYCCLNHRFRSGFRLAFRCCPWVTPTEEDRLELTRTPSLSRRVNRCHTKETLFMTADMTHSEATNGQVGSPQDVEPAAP
Assay type: single protein
In the case of `CCN(C[C@H](CC(C)C)NC(=O)CNC(=O)[C@@H](NC(=O)[C@H](Cc1ccccc1)NC(=O)[C@H](CO)NC(=O)[C@@H](N)CC(=O)O)C(C)C)[C@@H](CC(C)C)C(N)=O` (H-DSFVG-X2), the IC50 is reported as 277 nM. Work on `CC(C)C[C@@H](CN[C@@H](CC(C)C)C(N)=O)NC(=O)CNC(=O)[C@@H](NC(=O)[C@H](Cc1ccccc1)NC(=O)[C@H](CO)NC(=O)[C@@H](N)CC(=O)O)C(C)C` (H-DSFVG-X1) yielded an IC50 of 115 nM. `CCCN(C[C@H](CC(C)C)NC(=O)CCNC(=O)[C@@H](NC(=O)[C@H](Cc1ccccc1)NC(=O)[C@H](CO)NC(=O)[C@@H](N)CC(=O)O)C(C)C)[C@@H](Cc1ccccc1)C(N)=O` (H-DSFV[βAla]-X7) gave an IC50 of 1 nM. `CSCC[C@H](NC(=O)[C@H](CC(C)C)NC(=O)CNC(=O)[C@@H](NC(=O)[C@H](Cc1ccccc1)NC(=O)[C@H](CO)NC(=O)[C@H](CC(=O)O)NC(=O)[C@@H](NC(=O)[C@H](CCCCN)NC(=O)[C@@H](N)Cc1cnc[nH]1)[C@@H](C)O)C(C)C)C(N)=O` [NEUROKININ A] showed an IC50 of 1 nM. With `CSCC[C@H](NC(=O)[C@H](CC(C)C)NC(=O)CNC(=O)[C@@H](NC(=O)[C@H](Cc1ccccc1)NC(=O)[C@H](CO)NC(=O)[C@@H](N)CC(=O)O)C(C)C)C(N)=O` the IC50 was 6 nM. In the case of `CC(C)C[C@H](NC(=O)[C@H](CC(C)C)NC(=O)CNC(=O)[C@@H](NC(=O)[C@H](Cc1ccccc1)NC(=O)[C@H](CO)NCCCC(=O)O)C(C)C)C(N)=O` (H-[X5]FVGLL-NH2), the IC50 is reported as 1650 nM. Compound `CC(C)C[C@@H](CN[C@@H](Cc1ccccc1)C(N)=O)NC(=O)CNC(=O)[C@@H](NC(=O)[C@H](Cc1ccccc1)NC(=O)[C@H](CO)NC(=O)[C@@H](N)CC(=O)O)C(C)C` (H-DSFVG-{Leuψ(CH2NH)PheNH2}) has an IC50 of 9 nM. Compound `CC(C)C[C@H](NC(=O)[C@H](CC(C)C)NCCNC(=O)[C@@H](NC(=O)[C@H](Cc1ccccc1)NC(=O)[C@H](CO)NC(=O)[C@@H](N)CC(=O)O)C(C)C)C(N)=O` (H-DSFV-X4) has an IC50 greater than 10000 nM. `CC(C)C[C@@H](CN[C@@H](CC(C)C)C(N)=O)NC(=O)CCNC(=O)[C@@H](NC(=O)[C@H](Cc1ccccc1)NC(=O)[C@H](CO)NC(=O)[C@@H](N)CC(=O)O)C(C)C` (H-DSFV[βAla]-X1) was tested, and the IC50 was 108 nM. Compound `CSCC[C@H](NC(=O)[C@H](CC(C)C)NC(=O)CNC(=O)[C@H](Cc1ccccc1)NC(=O)[C@H](Cc1ccccc1)NC(=O)[C@H](CCC(N)=O)NC(=O)[C@H](CCC(N)=O)NC(=O)[C@@H]1CCCN1C(=O)[C@H](CCCCN)NC(=O)[C@@H]1CCCN1C(=O)[C@@H](N)CCCN=C(N)N)C(N)=O` [SUBSTANCE P] has an IC50 of 148 nM. In the case of `CC(C)C[C@H](NC(=O)[C@H](CC(C)C)NC(=O)CNC(=O)[C@@H](NC(=O)[C@H](Cc1ccccc1)NC[C@H](CO)NC(=O)[C@@H](N)CC(=O)O)C(C)C)C(N)=O` (H-[X3]VGLL-NH2), the IC50 is reported as greater than 10000 nM. `CC(C)CC(=O)N(C[C@H](CC(C)C)NC(=O)CNC(=O)[C@@H](NC(=O)[C@H](Cc1ccccc1)NC(=O)[C@H](CO)NC(=O)[C@@H](N)CC(=O)O)C(C)C)[C@@H](CC(C)C)C(N)=O` (H-DSFVG-X9) gave an IC50 of 162 nM. For `CC(C)C[C@H](NC(=O)[C@H](CC(C)C)NC(=O)CNC(=O)[C@@H](NC(=O)[C@H](Cc1ccccc1)NC(=O)[C@H](CO)NC(=O)[C@@H](N)CC(=O)O)C(C)C)C(N)=O`, the IC50 was 136 nM. Compound `CC(C)C[C@H](NC(=O)[C@H](CC(C)C)NC(=O)CNC(=O)[C@@H](NC[C@H](Cc1ccccc1)NC(=O)[C@H](CO)NC(=O)[C@@H](N)CC(=O)O)C(C)C)C(N)=O` has an IC50 greater than 10000 nM. With `CC(C)C[C@H](NC[C@H](Cc1ccccc1)NC(=O)CNC(=O)[C@@H](NC(=O)[C@H](Cc1ccccc1)NC(=O)[C@H](CO)NC(=O)[C@@H](N)CC(=O)O)C(C)C)C(N)=O` (H-DSFVG-X6) the IC50 was greater than 10000 nM. `CC(C)C[C@H](NC(=O)[C@H](CC(C)C)NC(=O)CNC[C@@H](NC(=O)[C@H](Cc1ccccc1)NC(=O)[C@H](CO)NC(=O)[C@@H](N)CC(=O)O)C(C)C)C(N)=O` gave an IC50 of 5660 nM. `CC(C)C[C@@H](CN(C)[C@@H](CC(C)C)C(N)=O)NC(=O)CNC(=O)[C@@H](NC(=O)[C@H](Cc1ccccc1)NC(=O)[C@H](CO)NC(=O)[C@@H](N)CC(=O)O)C(C)C` (H-DSFVG-X8) was tested, and the IC50 was 193 nM. Work on `CC(C)C[C@@H](CN[C@@H](Cc1ccccc1)C(N)=O)NC(=O)CCNC(=O)[C@@H](NC(=O)[C@H](Cc1ccccc1)NC(=O)[C@H](CO)NC(=O)[C@@H](N)CC(=O)O)C(C)C` (H-DSFV[βAla]-{Leuψ(CH2NH)PheNH2}) yielded an IC50 of 10 nM.
